Reference: ChEMBL document CHEMBL4689842, “EUbOPEN Chemogenomics Library wave 1” (2021)

Tested on: Fibroblast
Assay: Multiplex assay against human fibroblast
Format: toxicity, cell-based
Procedure, shortened: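 Values for tubulin, mitochondrial-mass and membrane-permeability phenotypes are per cents of cells with healthy nuclei. These cells were identified by CellPathfinder machine-learning gating of live cells that had been stained at seeding with Hoechst33342, BioTracker Green Microtubule Cytoskeleton Dye, MitoTracker Red and Annexin V Alexa Fluor 680 and imaged on a CQ1 microscope at 37°C and 5% CO2 after compound addition. The gating first set Hoechst high-intensity objects apart from normal cells, then split normal cells into healthy, pyknosed or fragmented nuclei, and pyknosed cells into mitotic or apoptotic.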

[1] = 12 h, 1 µM, compound concentration 1 uM, replicate 1
[2] = 12 h, 1 µM, compound concentration 1 uM, replicate 2
[3] = 12 h, 10 µM, compound concentration 10 uM, replicate 1
[4] = 12 h, 10 µM, compound concentration 10 uM, replicate 2
[5] = 24 h, 1 µM, compound concentration 1 uM, replicate 1
[6] = 24 h, 1 µM, compound concentration 1 uM, replicate 2
[7] = 24 h, 10 µM, compound concentration 10 uM, replicate 1
[8] = 24 h, 10 µM, compound concentration 10 uM, replicate 2
[9] = 48 h, 1 µM, compound concentration 1 uM, replicate 1
[10] = 48 h, 1 µM, compound concentration 1 uM, replicate 2
[11] = 48 h, 10 µM, compound concentration 10 uM, replicate 1
[12] = 48 h, 10 µM, compound concentration 10 uM, replicate 2

Cc1ccc(C(=O)Nc2cccc(C(F)(F)F)c2)cc1Nc1nc(-c2cccnc2)nc2c1cnn2C
Population Apoptotic (%) [1]: 61%
Population Fragmented Nuclei (%) [1]: 34%
Population Healthy Nuclei (%) [1]: 29%
Population Hoechst High Intensity Objects (%) [1]: 10%
Population Membrane Permeable-Phenotype (%) [1]: 28%
Population Mitochondria Different-Phenotype (%) [1]: 3%
Population Mitotic Cells (%) [1]: 38%
Population Normal (%) [1]: 89%
Population Pyknosed Nuclei (%) [1]: 35%
Population Tubulin-Different-Phenotype (%) [1]: 53%
Total Cell Count [1]: 122
Population Apoptotic (%) [2]: 50%
Population Fragmented Nuclei (%) [2]: 14%
Population Healthy Nuclei (%) [2]: 73%
Population Hoechst High Intensity Objects (%) [2]: 3%
Population Membrane Permeable-Phenotype (%) [2]: 6%
Population Mitochondria Different-Phenotype (%) [2]: 25%
Population Mitotic Cells (%) [2]: 50%
Population Normal (%) [2]: 96%
Population Pyknosed Nuclei (%) [2]: 12%
Population Tubulin-Different-Phenotype (%) [2]: 14%
Total Cell Count [2]: 101
Population Apoptotic (%) [3]: 65%
Population Fragmented Nuclei (%) [3]: 24%
Population Healthy Nuclei (%) [3]: 33%
Population Hoechst High Intensity Objects (%) [3]: 13%
Population Membrane Permeable-Phenotype (%) [3]: 34%
Population Mitochondria Different-Phenotype (%) [3]: 37%
Population Mitotic Cells (%) [3]: 34%
Population Normal (%) [3]: 86%
Population Pyknosed Nuclei (%) [3]: 41%
Population Tubulin-Different-Phenotype (%) [3]: 88%
Total Cell Count [3]: 121
Population Apoptotic (%) [4]: 61%
Population Fragmented Nuclei (%) [4]: 18%
Population Healthy Nuclei (%) [4]: 42%
Population Hoechst High Intensity Objects (%) [4]: 8%
Population Membrane Permeable-Phenotype (%) [4]: 78%
Population Mitochondria Different-Phenotype (%) [4]: 92%
Population Mitotic Cells (%) [4]: 38%
Population Normal (%) [4]: 91%
Population Pyknosed Nuclei (%) [4]: 39%
Population Tubulin-Different-Phenotype (%) [4]: 100%
Total Cell Count [4]: 66
Population Apoptotic (%) [5]: 66%
Population Fragmented Nuclei (%) [5]: 40%
Population Healthy Nuclei (%) [5]: 41%
Population Hoechst High Intensity Objects (%) [5]: 14%
Population Membrane Permeable-Phenotype (%) [5]: 19%
Population Mitochondria Different-Phenotype (%) [5]: 5%
Population Mitotic Cells (%) [5]: 33%
Population Normal (%) [5]: 85%
Population Pyknosed Nuclei (%) [5]: 17%
Population Tubulin-Different-Phenotype (%) [5]: 43%
Total Cell Count [5]: 142
Population Apoptotic (%) [6]: 27%
Population Fragmented Nuclei (%) [6]: 12%
Population Healthy Nuclei (%) [6]: 72%
Population Hoechst High Intensity Objects (%) [6]: 3%
Population Membrane Permeable-Phenotype (%) [6]: 7%
Population Mitochondria Different-Phenotype (%) [6]: 29%
Population Mitotic Cells (%) [6]: 72%
Population Normal (%) [6]: 96%
Population Pyknosed Nuclei (%) [6]: 14%
Population Tubulin-Different-Phenotype (%) [6]: 16%
Total Cell Count [6]: 101
Population Apoptotic (%) [7]: 85%
Population Fragmented Nuclei (%) [7]: 27%
Population Healthy Nuclei (%) [7]: 34%
Population Hoechst High Intensity Objects (%) [7]: 10%
Population Membrane Permeable-Phenotype (%) [7]: 42%
Population Mitochondria Different-Phenotype (%) [7]: 44%
Population Mitotic Cells (%) [7]: 14%
Population Normal (%) [7]: 89%
Population Pyknosed Nuclei (%) [7]: 37%
Population Tubulin-Different-Phenotype (%) [7]: 81%
Total Cell Count [7]: 124
Population Apoptotic (%) [8]: 90%
Population Fragmented Nuclei (%) [8]: 26%
Population Healthy Nuclei (%) [8]: 11%
Population Hoechst High Intensity Objects (%) [8]: 20%
Population Membrane Permeable-Phenotype (%) [8]: 100%
Population Mitochondria Different-Phenotype (%) [8]: 75%
Population Mitotic Cells (%) [8]: 9%
Population Normal (%) [8]: 79%
Population Pyknosed Nuclei (%) [8]: 61%
Population Tubulin-Different-Phenotype (%) [8]: 100%
Total Cell Count [8]: 77
Population Apoptotic (%) [9]: 42%
Population Fragmented Nuclei (%) [9]: 59%
Population Healthy Nuclei (%) [9]: 36%
Population Hoechst High Intensity Objects (%) [9]: 23%
Population Membrane Permeable-Phenotype (%) [9]: 15%
Population Mitochondria Different-Phenotype (%) [9]: 0%
Population Mitotic Cells (%) [9]: 57%
Population Normal (%) [9]: 76%
Population Pyknosed Nuclei (%) [9]: 4%
Population Tubulin-Different-Phenotype (%) [9]: 59%
Total Cell Count [9]: 189
Population Apoptotic (%) [10]: 75%
Population Fragmented Nuclei (%) [10]: 65%
Population Healthy Nuclei (%) [10]: 32%
Population Hoechst High Intensity Objects (%) [10]: 22%
Population Membrane Permeable-Phenotype (%) [10]: 12%
Population Mitochondria Different-Phenotype (%) [10]: 3%
Population Mitotic Cells (%) [10]: 25%
Population Normal (%) [10]: 77%
Population Pyknosed Nuclei (%) [10]: 2%
Population Tubulin-Different-Phenotype (%) [10]: 63%
Total Cell Count [10]: 231
Population Apoptotic (%) [11]: 66%
Population Fragmented Nuclei (%) [11]: 45%
Population Healthy Nuclei (%) [11]: 38%
Population Hoechst High Intensity Objects (%) [11]: 21%
Population Membrane Permeable-Phenotype (%) [11]: 40%
Population Mitochondria Different-Phenotype (%) [11]: 18%
Population Mitotic Cells (%) [11]: 33%
Population Normal (%) [11]: 78%
Population Pyknosed Nuclei (%) [11]: 16%
Population Tubulin-Different-Phenotype (%) [11]: 88%
Total Cell Count [11]: 165
Population Apoptotic (%) [12]: 60%
Population Fragmented Nuclei (%) [12]: 56%
Population Hoechst High Intensity Objects (%) [12]: 25%
Population Membrane Permeable-Phenotype (%) [12]: 14%
Population Mitochondria Different-Phenotype (%) [12]: 64%
Population Mitotic Cells (%) [12]: 40%
Population Normal (%) [12]: 74%
Population Pyknosed Nuclei (%) [12]: 4%
Population Tubulin-Different-Phenotype (%) [12]: 95%
Total Cell Count [12]: 146
